# Screening data: PubChem, several laboratories
# b-catenin transl = modulators of beta-catenin nuclear translocation. HeLa beta-catenin nuclear translocation, immunofluorescence imaging. nuclear translocation activity, % at 5 µM. 0.3% of 190,000 active. AID 1665;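 active means nuclear translocation activity above 50% at 5 µM, with a well cell count of 50 or more; inconclusive means wells under 50 cells across six images, flagged as toxic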;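 further: per-cell ratio of nuclear to cytoplasmic median beta-catenin stain intensity; plate controls were DMSO negative control for no effect and GSK-3 inhibitor IX positive control for full effect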
#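 Test system: human HeLa cell line; Doses: 5 µM primary, 0.02–20 µM confirmation; Incubation: 24 h compound exposure, 37°C; Detection: beta-catenin immunofluorescence imaging with DAPI; Read-out: beta-catenin nuclear/cytoplasmic ratio, % activation.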
# CHOP inhibitor = CHOP inhibition in unfolded protein response; CHO-K1 CHOP-promoter luciferase, tunicamycin-induced, 15-18 h; inhibition, % at 10 µM; 3.8% of 220,000 active; AID 2732;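 active means compounds that reduced the stress-induced luciferase reporter signal by more than about 70% of percent inhibition, limit read from the data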;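 further: 0% = tunicamycin plus vehicle and 100% = wells without tunicamycin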
# MT stabilize HCS = stabilizes microtubules in HeLa cells; % tubulin-high responders, % at 10 µM; 0.83% of 200,000 active; AID 2205; HeLa tubulin immunostaining HCS, 24 h; share of cells brighter than vehicle mean+2SD;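 active means plate Z-score above 3 for both tubulin-high and condensed-nucleus cell shares, with cell loss under 80%, at 10 µM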;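 further: anti alpha tubulin signal scored within the nucleus-defined area of each cell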
# Autophagy mod = alters autophagy in cells; 0.98% of 190,000 active; MEF GFP-LC3 puncta imaging; test concentration mostly 10 µM; calls only at 10 µM (by protocol);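 active means percentage of spot-positive cells more than 3 SD above its plate mean, without a fluorescence outlier flag or 80% toxicity; inconclusive means no clear call, values can overlap the other calls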;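 further: spot-positive cell cutoff set from DMSO-treated cells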
# L major viab = reduces viability of Leishmania major promastigotes. resazurin fluorescence viability. inhibition, % at 10 µM. 9% of 200,000 active; in the data active means inhibition above about 50%;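 further: promastigotes grown with compound for 44 hours at 28 °C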
# Dynein transport = blocks dynein driven cargo transport along microtubules | 3617.4 mouse cells, GR-EGFP nuclear translocation imaging; test concentration mostly 20 µM; stimulated with dexamethasone, 1 µM; active compounds read low | z-score, hits read low | 0.47% of 220,000 active | AID 1381;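 active means plate z-score of nuclear minus cytoplasmic receptor signal below a set negative limit, without overly bright fluorescence or cell loss, cut at about -3.5 in these data, passing the limit was not always enough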;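 further: z-score of nuclear minus cytoplasmic ring GR-EGFP intensity difference per well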
#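 Also added: dexamethasone, 1.0 µM final. Medium: tet-free, stripped-serum medium. Detection: fixed, Hoechst-stained cells imaged at 10x for EGFP. Read-out: nuclear-to-cytoplasmic GR-EGFP distribution per well. Times: induction 48 h, compound 1 h, agonist 30 min.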
# Lmaj promast 1uM = inhibitors of Leishmania major promastigote growth, repeat at 1 uM. shares compounds with L major viab. L. major promastigote growth, resazurin fluorescence, 48 h. inhibition, % at 1 µM. 13% of 1,100 active;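 active means inhibition above about 50% in both repeat tests, limit read from the data; inconclusive means one repeat under the set limit, the other over it; inactive means both repeats under the set limit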
# Numbers without * were called inactive; i = inactive; ? = inconclusive; nt = not tested or not shown. A selection: hits, their analogues and other compounds. The true share with any hit is near 12%.
SMILES,b-catenin transl,CHOP inhibitor,MT stabilize HCS,Autophagy mod,L major viab,Dynein transport,Lmaj promast 1uM
COc1ccc(NC(=O)COC(=O)c2ccc(S(=O)(=O)N(C)c3ccccc3OC)cc2)c(OC)c1,0,1,18*,i,99*,-0.15,-6
Cc1ccc(CNC(=O)COC(=O)CCC(=O)c2cccs2)cc1,-4,10,3,i,18,-0.71,nt
COC(=O)C(Cc1cnc(Cl)s1)(C(=O)OC)c1ccc([N+](=O)[O-])cc1[N+](=O)[O-],-4,-14,3,i,63*,-0.32,-15
Clc1ccc2nncn2n1,1,-24,4,i,19,1.9,nt
Cc1ccc(C(C)C)c(OCc2nn(CC(=O)c3ccc(Cl)cc3)c3[n+]2CCCCC3)c1,0,57,8,i,98*,-6.9,11
CC(C(=O)Nc1ccncc1)(c1ccccc1)c1ccccc1,-1,20,6,i,29,1.8,nt
Cn1c(N)c(C(=O)CSc2nc3ccccc3[nH]2)c(=O)n(C)c1=O,-1,-2,nt,nt,nt,0.033,nt
Cc1ccc2c(c1)-c1cc(C)nn1C(c1ccc3c(c1)OCO3)N2 (stereo unspecified),0,19,3,i,98*,-0.71,95*
COC(=O)c1ccc(Sc2nnnn2-c2ccccc2)c([N+](=O)[O-])c1,2,-27,4,i,99*,0.21,-1
O=C(CN1C(=O)/C(=C/c2ccccc2F)Sc2ccccc21)N1CCN(c2ccccn2)CC1,3,17,3,i,15,0.17,nt
O=C(NCCc1c[nH]c2ccccc12)/C(=C/c1cccnc1)NC(=O)c1ccccc1,nt,20,2,i,-7,-0.19,nt
COC(=O)c1ccc(NC(=O)CCN2C(=O)CSC2=O)cc1,1,-17,3,i,-7,-0.3,nt
Cc1ccc(-n2c(C)nc3c(cnn3-c3ccc(F)cc3)c2=O)cc1,nt,48,2,i,2,-0.38,nt
CC(C)CCN(C)C1CCN(S(=O)(=O)c2cccc(C(F)(F)F)c2)CC1,nt,16,3,i,93*,-0.38,80*
Cc1noc(C)c1S(=O)(=O)NCCCN1CCN(Cc2ccccc2)CC1,-3,28,1,i,92*,-0.67,-11
CCOc1ccccc1CNCc1ccc(F)cc1,-2,-9,4,i,54*,0.32,-8
Cc1[nH]c2ccccc2c1/C=C/c1cc[n+](C)cc1,nt,49,4,i,65*,0.42,-11
Cc1cc(Nc2cccc(O)c2)c2ccccc2n1,2,13,2,i,8,-0.94,nt
O=[N+]([O-])c1ccc(O)c2ncccc12,nt,87*,4,i,96*,-0.49,2
Nc1ccc(Oc2ccc([N+](=O)[O-])cc2[N+](=O)[O-])cc1,nt,28,1,i,56*,-0.44,7
CCOC(=O)c1cnc(-n2nc(C)cc2C)nc1NCCO,0,-6,3,i,-2,0.42,nt
CCOC(=O)C(=O)Nc1ccccc1C#N,1,31,2,i,-6,-0.95,nt
CC1CCN(C(=O)CCc2ccc(S(=O)(=O)NC(C)(C)C)cc2)CC1,-15,12,2,i,-2,-0.84,nt
CCc1ccccc1Nc1nc2ccccc2n1C,1,2,2,i,57*,0.38,7
CCOC(=O)Nc1ccc2c(c1)N(C(=O)N1CCN(C)CC1)c1ccccc1S2,0,16,6,i,84*,-1.2,10
SMILES,b-catenin transl,CHOP inhibitor,MT stabilize HCS,Autophagy mod,L major viab,Dynein transport,Lmaj promast 1uM
O=C(COC(=O)c1c[nH]c(=O)[nH]c1=O)Nc1ccccc1Br,-1,8,nt,nt,nt,-0.39,nt
CCOC(=O)C(NC(=O)c1ccccc1Cl)(Nc1sc2c(c1C(N)=O)CCC2)C(F)(F)F (stereo unspecified),-1,-5,3,i,1,-1.4,nt
CC(C)(C)[C@]1(O)CCN2C[C@H]3c4ccccc4CCc4cccc(c43)[C@@H]2C1,-3,-3,2,i,57*,0.63,15
Cc1c(=O)n(OCc2ccccc2F)c2ccccc2[n+]1[O-],2,15,2,i,73*,0.11,-19
N#CCc1ccc(C(=O)c2ccccc2F)s1,-1,28,1,i,-6,0.87,nt
C=CCC1(O)C(=O)N2C(=C1C(=O)OCC)c1ccc3ccccc3c1CC2(C)C (stereo unspecified),nt,24,2,i,53*,-1.4,-19
COc1cc(/C=N/NC(N)=S)cc(Br)c1OCc1ccccc1F,3,32,1,i,99*,-0.65,22
CSc1nnc(Cc2sc(-c3ccccc3)nc2-c2ccccc2)o1,nt,83*,1,i,93*,-0.46,-11
CN(CC(=O)NCCc1ccccc1)S(=O)(=O)c1ccccc1,-4,-3,5,i,-10,-0.91,nt
COc1ccc(N2CCN(C(=O)Cc3ccc(S(=O)(=O)N4CCOCC4)s3)CC2)cc1,-1,-15,2,i,24,0.32,nt
Cc1ccccc1-c1nnc2s/c(=C\c3ccc(N(C)C)cc3)c(=O)n12,-10,nt,nt,nt,nt,nt,nt
CCOc1ccccc1C(=O)N[C@H](C(=O)OCc1cc([N+](=O)[O-])cc2c1OCOC2)C(C)C,1,23,3,i,46,0.76,nt
CCCN(Cc1ccccc1)C(=S)NC(=O)c1ccccc1[N+](=O)[O-],-3,-22,1,i,-9,0.16,nt
c1cncc(C2Nc3ccccc3-c3nc4ccccc4n32)c1 (stereo unspecified),-3,0,1,i,86*,0.6,?
CCN(CC)C(=O)CSc1nc2ccccc2c(=O)n1CC1CCCCC1,-2,64,5,i,4,-0.44,nt
C#CCOc1nc(OCC#C)nc(OCC#C)n1,1,-4,4,i,-3,0.39,nt
CCOc1ccc(Br)cc1S(=O)(=O)Nc1ccccc1N1CCOCC1,nt,29,2,i,100*,-0.32,23
Cc1ccc(Oc2ccccc2/C=C2\SC(=O)N(C)C2=O)cc1,-1,46,2,i,3,-0.43,nt
Cc1ccc(C(=O)OCC(=O)c2ccc(Cl)s2)s1,0,46,5,i,92*,-0.8,-8
CCCNC(=O)NC(=O)CSc1nncs1,-2,-14,3,i,-8,0.46,nt
CCCCCCCCCCCCCCCC[n+]1ccc(C(N)=O)cc1,nt,70*,16,i,100*,0.69,9
